According to PMC7561591 (European Journal of Medicinal Chemistry, 2020):

What was measured:
[1] = reference compounds of the solubility assay; cited from earlier work
[2] = Metabolic stability in human liver microsomes; format: in vitro ADME
Outline: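 Test compound (10 μM) preincubated 5 min at 37 °C with HLM (1 mg/mL) in 0.1 M phosphate buffer pH 7.4, then started with 2 mM NADPH under shaking at 37 °C. Samples at 0, 10, 20, 40 and 60 min quenched in cold acetonitrile with labetalol internal standard and centrifuged. Unchanged substrate and metabolites tracked; t1/2 and CLint from kinetic analysis.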

Row | SMILES | equilibrium solubility of reference compounds [1] [µM] | intrinsic clearance ([2]; HLM, kinetic analysis in WebMetabase) [μL/min∗ mgprot] | half-life at 10 μM ([2]; human, liver microsomes, pH 7.4) [h]
1 | C[C@H]1O[C@@H](O[C@H]2[C@@H](O)C[C@H](O[C@H]3[C@@H](O)C[C@H](O[C@H]4CC[C@@]5(C)[C@H](CC[C@@H]6[C@@H]5C[C@@H](O)[C@]5(C)[C@@H](C7=CC(=O)OC7)CC[C@]65O)C4)O[C@@H]3C)O[C@@H]2C)C[C@H](O)[C@@H]1O [Digossin] | 84.0 |  | 
2 | Cc1cc(-c2ccccc2)nc2nc(C(=O)Nc3ccccc3C(N)=O)nn12 [Compound 23] |  | 4.18 | 2.77
